Test results published in ChEMBL document CHEMBL1126123, “Reversible inhibitors of the gastric (H+/K+)-ATPase. 3. 3-substituted-4-(phenylamino)quinolines” (J Med Chem, 1992).

How the values were obtained:
[1] = target: Potassium-transporting ATPase (Rattus norvegicus) (UniProt P09626+P18598); experiment: Inhibition of pentagastrin stimulated gastric acid secretion in anesthetized rat at 10 umol/kg upon intravenous administration; format: functional, organism-based; conditions: Stomach
[2] = target: T1, Potassium-transporting ATPase (Sus scrofa, UniProt P19156); experiment: […] inhibit the activity of K+ stimulated gastric ATPase; format: tissue-based, Stomach
T1 sequence (P18434 whole entry): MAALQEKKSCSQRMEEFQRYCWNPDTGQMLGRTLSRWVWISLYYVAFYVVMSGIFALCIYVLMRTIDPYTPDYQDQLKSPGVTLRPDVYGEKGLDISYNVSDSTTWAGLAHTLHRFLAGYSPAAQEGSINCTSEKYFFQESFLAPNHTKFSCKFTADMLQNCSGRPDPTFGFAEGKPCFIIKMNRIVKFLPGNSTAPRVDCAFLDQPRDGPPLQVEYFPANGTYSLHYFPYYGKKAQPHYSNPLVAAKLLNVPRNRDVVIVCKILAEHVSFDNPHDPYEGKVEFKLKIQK
T1 sequence (P19156 whole entry): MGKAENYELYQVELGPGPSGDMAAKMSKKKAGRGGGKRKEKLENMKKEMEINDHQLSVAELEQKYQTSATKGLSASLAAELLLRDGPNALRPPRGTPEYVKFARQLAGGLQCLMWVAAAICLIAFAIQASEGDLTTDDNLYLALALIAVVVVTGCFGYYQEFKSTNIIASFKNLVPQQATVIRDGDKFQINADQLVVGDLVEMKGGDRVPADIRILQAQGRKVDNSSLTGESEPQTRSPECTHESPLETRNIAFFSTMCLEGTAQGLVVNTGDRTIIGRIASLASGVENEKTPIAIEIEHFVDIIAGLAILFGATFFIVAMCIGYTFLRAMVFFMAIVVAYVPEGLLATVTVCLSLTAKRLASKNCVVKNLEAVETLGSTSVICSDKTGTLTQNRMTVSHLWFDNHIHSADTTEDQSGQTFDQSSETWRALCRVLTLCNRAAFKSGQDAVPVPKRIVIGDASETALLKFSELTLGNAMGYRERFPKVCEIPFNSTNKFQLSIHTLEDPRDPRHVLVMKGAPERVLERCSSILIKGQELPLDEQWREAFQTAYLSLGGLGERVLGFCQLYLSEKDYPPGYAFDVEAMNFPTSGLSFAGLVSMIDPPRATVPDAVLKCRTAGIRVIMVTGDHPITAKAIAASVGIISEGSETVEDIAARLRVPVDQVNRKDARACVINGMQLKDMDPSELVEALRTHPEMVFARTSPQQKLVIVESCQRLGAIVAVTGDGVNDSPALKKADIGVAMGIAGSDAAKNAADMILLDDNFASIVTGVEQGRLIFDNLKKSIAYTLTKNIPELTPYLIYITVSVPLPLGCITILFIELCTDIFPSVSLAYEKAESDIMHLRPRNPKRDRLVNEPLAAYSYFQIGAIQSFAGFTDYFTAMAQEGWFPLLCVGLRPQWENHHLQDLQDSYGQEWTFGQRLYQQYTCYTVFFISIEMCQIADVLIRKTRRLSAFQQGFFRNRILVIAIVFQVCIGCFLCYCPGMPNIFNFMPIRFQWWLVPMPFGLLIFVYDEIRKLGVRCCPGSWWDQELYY
Procedure, shortened: (§1)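 Initial screen of K+-stimulated ATPase activity in a lyophilized gastric vesicle preparation at pH 7, in vitro.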

[3] = target: T2, Potassium-transporting ATPase subunit beta (Rattus norvegicus) (UniProt P18598); experiment: Inhibition of pentagastrin stimulated gastric acid secretion in anesthetized rat upon intravenous administration; format: functional, organism-based; conditions: Stomach
T2 sequence (whole entry): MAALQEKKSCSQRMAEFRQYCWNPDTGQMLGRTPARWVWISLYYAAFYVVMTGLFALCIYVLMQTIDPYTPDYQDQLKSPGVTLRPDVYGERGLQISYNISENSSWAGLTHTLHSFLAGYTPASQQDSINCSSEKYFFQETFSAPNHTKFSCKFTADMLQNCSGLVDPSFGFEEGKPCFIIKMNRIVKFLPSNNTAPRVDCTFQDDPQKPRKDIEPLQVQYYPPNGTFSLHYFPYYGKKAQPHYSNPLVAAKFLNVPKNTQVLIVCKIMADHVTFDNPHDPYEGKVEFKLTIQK
Procedure, shortened: (§2)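 Anesthetized rat with lumen-perfused stomach; acid secretion induced by pentagastrin; compound given intravenously.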

[4] = tested on: Canis familiaris; experiment: Inhibition of histamine stimulated gastric acid secretion was tested in heidenhain pouch dog at 1 umol/kg upon intravenous administration; format: functional; conditions: Canis lupus familiaris, Stomach
[5] = tested on: Canis familiaris; experiment: Inhibition of histamine stimulated gastric acid secretion was tested in heidenhain pouch dog at 4 uM/kg upon oral administration; format: functional, Canis lupus familiaris, Stomach
[6] = tested on: Canis familiaris; experiment: Inhibition of histamine stimulated gastric acid secretion was tested in heidenhain pouch dog upon intravenous administration; format: functional; conditions: Canis lupus familiaris, Stomach
[7] = tested on: Canis familiaris; experiment: Inhibition of histamine stimulated gastric acid secretion was tested in heidenhain pouch dog upon oral administration; format: functional; conditions: Canis lupus familiaris, Stomach
[8] = target: T3, Potassium-transporting ATPase (Sus scrofa) (UniProt P18434+P19156); experiment: […] inhibit the activity of K+ stimulated gastric ATPase at 100 uM; format: tissue-based; conditions: Stomach
[9] = target: T1, Potassium-transporting ATPase; experiment: (§3) […] inhibit the activity of gastric H+/K+ ATPase; format: tissue-based, Stomach; procedure, shortened: as §1
[10] = tested on: Rattus norvegicus; experiment: Compound was evaluated for inhibition pentagastrin stimulated gastric acid secretion in anesthetized rat when administered intravenously.; format: functional; conditions: Stomach, iv; procedure, shortened: as §2
[11] = tested on: Rattus norvegicus; experiment: inhibition pentagastrin stimulated gastric acid secretion in anesthetized rat when compound (10 umol/kg) administered intravenously; format: functional, Stomach
[12] = target: T3, Potassium-transporting ATPase (Sus scrofa); experiment: as §3; format: tissue-based; conditions: Stomach; procedure, shortened: as §1

| SMILES | inhibition [1] [%] | IC50 [2] [µM] | also measured |
| --- | --- | --- | --- |
| CCOC(=O)c1cnc2ccccc2c1Nc1ccccc1C | 49 | 0.6 | – |
| COc1cccc2c(Nc3ccccc3C)c(C(=O)OCCN(C)C)cnc12 | 19 | 44 | – |
| COc1cccc2c(Nc3ccccc3C)c(C)cnc12 | 12.5 | 6.1 | – |
| CCCC(=O)c1cnc2c(OC)cccc2c1Nc1ccccc1 | 34 | 4 | – |
| COc1cccc2c(Nc3ccccc3C)c(C(C)O)cnc12 (stereo not given) | – | 24 | – |
| COCC(=O)c1cnc2c(OC)cccc2c1Nc1ccccc1C | – | 12.1 | ED50 [3]: 12.2 µmol/kg |
| COc1cccc2c(Nc3ccccc3C)c(C(C)=O)cnc12 | – | 4.8 | ED50 [3]: 13.2 µmol/kg; inhibition in vivo at 1 µmol/kg [4]: 11% |
| COc1cccc2c(Nc3ccccc3C)c(C(=O)NCc3ccccc3)cnc12 | 13 | 49 | – |
| CCCCNC(=O)c1cnc2c(OC)cccc2c1Nc1ccccc1C | 30 | 65 | – |
| COc1cccc2c(Nc3ccccc3C)c(C(=O)C(C)(C)C)cnc12 | 63 | 2.6 | Inhibition [5]: 11.3% |
| COc1cccc2c(Nc3ccccc3C)c(C(=O)C3CCC3)cnc12 | 47 | 1.2 | – |
| C=CCNC(=O)c1cnc2c(OC)cccc2c1Nc1ccccc1C | 38 | 3.45 | – |
| CO/N=C(\C)c1cnc2c(OC)cccc2c1Nc1ccccc1C | – | 20.5 | – |
| CCCc1cnc2c(OC)cccc2c1Nc1ccccc1C | 34 | 8.63 | – |
| COc1cccc2c(Nc3ccccc3C)ccnc12 | – | 0.1 | ED50 [3]: 12.7 µmol/kg |
| Cc1ccccc1Nc1c(Br)cnc2ccccc12 | 31 | 14.1 | – |
| CCCC(=O)c1cnc2ccccc2c1Nc1ccccc1C | – | 0.97 | ED50 [3]: 5.45 µmol/kg; inhibition in vivo at 1 µmol/kg [4]: 45.4% |
| Cc1ccccc1Nc1ccnc2ccccc12 | 16 | 1.43 | – |
| Cc1ccccc1Nc1c(N)cnc2ccccc12 | 27 | 30.6 | – |
| CCCC(=O)c1cnc2c(OC)cccc2c1Nc1ccccc1C | – | 1.05 | ED50 [6]: 0.26 µmol/kg; ED50 [7]: 1.6 µmol/kg; ED50 [3]: 2.62 µmol/kg |
| CCCNC(=O)c1cnc2c(OC)cccc2c1Nc1ccccc1C | 40 | 22 | – |
| CCC(CC)C(=O)c1cnc2c(OC)cccc2c1Nc1ccccc1C | 55 | 1.8 | – |

| SMILES | inhibition [1] [%] | IC50 [2] [µM] | also measured |
| --- | --- | --- | --- |
| CCC[S+]([O-])c1cnc2ccccc2c1Nc1ccccc1C (stereo not given) | 21 | – | inhibition [8]: 19% |
| CCC(=O)c1cnc2c(OC)cccc2c1Nc1ccccc1C | – | 0.4 | Inhibition [5]: 92.3%; ED50 [3]: 1.39 µmol/kg; inhibition in vivo at 1 µmol/kg [4]: 80.9% |
| Cc1ccccc1Nc1c([N+](=O)[O-])cnc2ccccc12 | 30 | – | – |
| COc1cccc2c(Nc3ccccc3C)c(C(N)=O)cnc12 | – | – | IC50 [9]: 15.3 µM |
| CCNC(=O)c1cnc2c(OC)cccc2c1Nc1ccccc1C | 58 | 2.94 | – |
| CCCSc1cnc2ccccc2c1Nc1ccccc1C | 11 | 5.14 | – |
| CCCC(O)c1cnc2c(OC)cccc2c1Nc1ccccc1C (stereo not given) | – | 55 | – |
| CCOC(=O)c1cnc2c(OC)cccc2c1Nc1ccccc1C.Cl | – | – | Inhibition [5]: 11.1%; ED50 [6]: 0.49 µmol/kg; ED50 [10]: 8.23 µmol/kg |
| COc1cccc2c(Nc3ccccc3C)c(C(=O)N3CCCC3)cnc12 | 15 | – | inhibition [8]: 20% |
| COc1cccc2c(Nc3ccccc3C)c(C(=O)c3ccccc3)cnc12 | – | 16.1 | – |
| CCOC(=O)c1cnc2c(OC)cccc2c1Nc1ccccc1.Cl | – | – | IC50 [9]: 3.54 µM; Inhibition [11]: 38% |
| CN/C(=N\CCSCc1nc[nH]c1C)NC#N [CIMETIDINE] | – | – | ED50 [6]: 1.7 µmol/kg; ED50 [7]: 8.5 µmol/kg |
| COc1cccc2c(Nc3ccccc3C)c(C(=O)C(C)C)cnc12 | – | 1.09 | Inhibition [5]: 44.6%; ED50 [3]: 1.92 µmol/kg; inhibition in vivo at 1 µmol/kg [4]: 75% |
| COc1cccc2c(Nc3ccccc3C)c(C(=O)C3CCCCC3)cnc12 | 42 | 3.8 | – |
| COc1cccc2c(Nc3ccccc3C)c(C(=O)NC(C)(C)CO)cnc12 | 13 | – | inhibition [8]: 26% |
| CCOC(=O)c1cnc2c(OC)cccc2c1Oc1ccccc1C | – | – | inhibition [8]: 13% |
| COc1cccc2c(Nc3ccccc3C)c(CO)cnc12 | – | – | IC50 [9]: 11.6 µM; Inhibition [11]: 5% |
| CCOC(=O)c1cnc2c(OC)cccc2c1N(C)c1ccccc1 | – | 89 | – |
| COc1cccc2c(Nc3ccccc3C)c(C(=O)O)cnc12 | – | – | inhibition [12]: 30% |
| COc1cccc2c(Nc3ccccc3C)c(C(=O)C3CCCC3)cnc12 | 56 | 1.7 | Inhibition [5]: 55.7% |
| CCCCCC(=O)c1cnc2c(OC)cccc2c1Nc1ccccc1C | – | 2.77 | ED50 [3]: 10.7 µmol/kg |
| CNC(=O)c1cnc2c(OC)cccc2c1Nc1ccccc1C | – | – | IC50 [9]: 6.73 µM; Inhibition [11]: 28% |
